Shown are actives, neighbours in structure and some others; about 2.8% of the full set was active somewhere.
RAM network inh = inhibitors of the yeast RAM network, primary screen, dse1pr::URA3 reporter, 5-FOA selection | actives 1.8% (n = 190,000) | S. cerevisiae dse1pr::URA3 reporter, 5-FOA growth OD615, 2 d; analog-sensitive cbk1-as2 kinase mutant strain | inhibition, % at 50 µM;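 active means inhibition above a set limit, 3 SD over mean compound inhibition, cut at about 8.4% in these data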;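 further: 0% = DMSO-only wells with no growth and 100% = 10 µM 1-NA-PP1 full growth; inhibition rescues growth on 5-FOA so higher OD means more RAM inhibition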
Yeast growth inh = growth inhibitors of yeast BB579 in restrictive medium, primary screen, yeast lifespan-shortening project, S. cerevisiae | actives 0.51% (n = 140,000) | AID 804, 2007 | OD615, 48 h | inhibition, % at 10 µM;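 active means inhibition above a set limit, 3 SD over the mean compound inhibition, cut at about 44% in these data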
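System: Saccharomyces cerevisiae DeaD strain BB579, replicative lifespan model yeast | Buffer or medium: Restrictive glucose-based CSMM-D medium | Times: 4 h preincubation and 48 h exposure at 30 °C | Detection: OD615 turbidity measurement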
Yeast lifespan up = compounds extending yeast replicative lifespan, primary screen, S. cerevisiae, OD615 | S. cerevisiae growth with nicotinamide; deaD strain in restrictive glucose medium | inhibition of the nicotinamide effect, % at 10 µM | actives 0.68% (n = 130,000) | AID 775, 2007;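 active means inhibition above a set limit, placed 3 SD over the median of all compounds, cut at about 26% in these data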;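 further: 0% = nicotinamide-treated wells and 100% = cells grown without nicotinamide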
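System: DeaD-strain S. cerevisiae / Buffer or medium: CSMM-D, restrictive glucose (dextrose) synthetic minimal medium / Probe or stimulus: nicotinamide, 1.5 mM, co-present with compound / Compound: one concentration, 10 µM, DMSO 0.25% / Incubation: 48 h compound exposure at 30 °C, humidified / Technique: optical density (absorbance) at 615 nm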
TNAP act hi DEA = TNAP activators at high phosphate acceptor level, primary screen, biochemical, luminescence, uHTS | purified TNAP, CDP-star luminescence, 1 M DEA, 30 min; active compounds read high; 0 = EDTA background, 1 = DMSO-only activity | activation factor at 20 µM | AID 1136, 2008 | 200,000 tested, under 10 active;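 active means activation factor at least 2 at 20 µM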
Target sequence (P05186 whole entry, looked up): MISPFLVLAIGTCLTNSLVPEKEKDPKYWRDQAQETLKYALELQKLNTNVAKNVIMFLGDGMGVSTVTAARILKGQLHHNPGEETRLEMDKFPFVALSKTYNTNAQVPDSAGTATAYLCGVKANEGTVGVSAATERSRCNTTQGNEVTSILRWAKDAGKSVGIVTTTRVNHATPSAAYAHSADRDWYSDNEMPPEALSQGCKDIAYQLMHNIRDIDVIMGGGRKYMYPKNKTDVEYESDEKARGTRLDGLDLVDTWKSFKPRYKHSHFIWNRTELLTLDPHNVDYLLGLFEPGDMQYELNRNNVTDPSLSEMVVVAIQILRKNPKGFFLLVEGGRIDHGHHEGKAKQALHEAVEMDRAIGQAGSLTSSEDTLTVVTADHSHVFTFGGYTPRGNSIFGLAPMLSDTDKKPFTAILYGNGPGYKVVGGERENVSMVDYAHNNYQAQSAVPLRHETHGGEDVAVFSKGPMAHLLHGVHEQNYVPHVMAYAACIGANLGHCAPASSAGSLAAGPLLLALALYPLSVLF
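Assay system: human TNAP; Input: enzyme diluted 1/800 final; Reagent: CDP-star luminogenic substrate at 100 µM final; Timing: 30 min, room temperature; Signal: luminescence; Evaluation: TNAP activation factor scaled between EDTA and DMSO control wells.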
TNAP inh noacc = human TNAP enzyme inhibitors, primary screen, biochemical, luminescent, no phosphate acceptor, uHTS. actives 0.26% (n = 200,000). purified TNAP, CDP-star luminescence, 30 min. inhibition, % at 20 µM;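 active means tissue-nonspecific alkaline phosphatase inhibition above about 50% at 20 µM in the single-dose screen, limit read from the data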;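 further: 0% = DMSO negative control and 100% = EDTA positive control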
TNAP inh hi DEA = human TNAP enzyme inhibitors, primary screen, biochemical, luminescent, high phosphate acceptor level, uHTS; Alkaline phosphatase, tissue-nonspecific isozyme (Homo sapiens), P05186; purified TNAP, CDP-star luminescence, 1 M DEA; inhibition, % at 20 µM; actives 0.03% (n = 200,000); AID 1135, 2008;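 active means over 50% inhibition of tissue-nonspecific alkaline phosphatase at 20 µM in the single-dose screen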;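 further: plate controls were DMSO wells for no effect and EDTA-quenched wells as full inhibition for full effect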
Numbers without * were called inactive.

For Cc1ccc(/C(N)=N/OC(=O)c2ccc(Cl)cc2Cl)cc1 the results were RAM network inh 2, Yeast growth inh 99*, Yeast lifespan up -11, TNAP act hi DEA 1, TNAP inh noacc -6 and TNAP inh hi DEA -1.
CCCN=C(C)C1=C(O)c2ccccc2C1=O was read as RAM network inh 0, Yeast growth inh -30, Yeast lifespan up -3, TNAP act hi DEA 1, TNAP inh noacc 1 and TNAP inh hi DEA 4.
O=C(CSc1nnc(CNc2ccc(Cl)cc2)o1)Nc1nc2c(s1)CCCC2 was read as RAM network inh 2, Yeast growth inh -72, Yeast lifespan up -4, TNAP act hi DEA 1, TNAP inh noacc 2 and TNAP inh hi DEA -2.
`O=C(Nc1cccc(C(F)(F)F)c1)C(Sc1cccc[n+]1[O-])c1ccccc1` (stereo unspecified) gave RAM network inh 0, Yeast growth inh 59*, Yeast lifespan up 3, TNAP act hi DEA 1, TNAP inh noacc -5 and TNAP inh hi DEA 0.
For CCN(Cc1ccccc1)C(c1cccs1)c1nnnn1C1CCCCC1 (stereo unspecified) the results were RAM network inh 9.3*, Yeast growth inh -11, Yeast lifespan up -1, TNAP act hi DEA 1, TNAP inh noacc -11 and TNAP inh hi DEA -4.
`O=C(/C(=N/N=C/c1ccc(O)c(O)c1)c1ccccc1)c1ccccc1` gave RAM network inh -1, Yeast growth inh -21, Yeast lifespan up -10, TNAP act hi DEA 0.7, TNAP inh noacc 51* and TNAP inh hi DEA 26.
`Cc1ccc(C)c(NC(=S)NCc2cccn2C)c1` gave RAM network inh 1, Yeast growth inh -6, Yeast lifespan up -2, TNAP act hi DEA 1.1, TNAP inh noacc -5 and TNAP inh hi DEA -6.
`CCC1CCCCN1CCCNC(=O)c1cc2c(=O)[nH]c3ccccc3c2n1C` (stereo unspecified) gave RAM network inh 1, TNAP act hi DEA 1.1, TNAP inh noacc -8 and TNAP inh hi DEA -5.
CC(C)CN(C(=O)C(c1ccccc1)c1ccccc1)c1c(N)n(CC(C)C)c(=O)[nH]c1=O was read as RAM network inh 3, TNAP act hi DEA 1, TNAP inh noacc -12 and TNAP inh hi DEA -3.
For COc1cc(NC(=O)[C@@H](NC(=O)c2ccco2)C(C)C)c(OC)cc1NC(=O)c1ccccc1 the results were RAM network inh 4, TNAP act hi DEA 1, TNAP inh noacc -11 and TNAP inh hi DEA -4.
For CC(=O)c1c(O)cc(C)n(Nc2nc(C)cc(C)n2)c1=O the results were RAM network inh -1, Yeast growth inh -18, Yeast lifespan up 32*, TNAP act hi DEA 1, TNAP inh noacc -9 and TNAP inh hi DEA -5.
Screening Cc1ccc(CN(CC(=O)N/N=C/c2ccco2)S(=O)(=O)c2ccc(C)cc2)cc1 returned RAM network inh -1, Yeast growth inh -70, Yeast lifespan up -8, TNAP act hi DEA 1.1, TNAP inh noacc -17 and TNAP inh hi DEA -10.
CCOC(=O)c1ccccc1Cc1nc2ccccc2c(=O)[nH]1 was read as RAM network inh 6, Yeast growth inh 0, Yeast lifespan up 0, TNAP act hi DEA 1, TNAP inh noacc -9 and TNAP inh hi DEA -4.
For O=C(CSc1nc(-c2ccco2)cc(C(F)(F)F)n1)Nc1ccc2c(c1)CCC2 the results were RAM network inh 8.5*, Yeast growth inh -24, Yeast lifespan up -18, TNAP act hi DEA 1.1, TNAP inh noacc 2 and TNAP inh hi DEA -7.
`O=C(CCC(NC(=O)OCc1ccccc1)C(=O)OCc1ccccc1)NCC(=O)OCc1ccccc1` (stereo unspecified) gave RAM network inh 8.8*, Yeast growth inh -44, Yeast lifespan up 5, TNAP act hi DEA 1, TNAP inh noacc -4 and TNAP inh hi DEA 2.
Screening O=C(CCCn1c(SCC(=O)c2ccc(O)c(O)c2)nc2ccccc2c1=O)NCC1CCCO1 (stereo unspecified) returned RAM network inh 2, Yeast growth inh -29, Yeast lifespan up -12, TNAP act hi DEA 0.9, TNAP inh noacc 96* and TNAP inh hi DEA 11.
For COc1cc(OC)cc(C(=O)NCCCN2CCN(CCCNC(=O)c3cc(OC)cc(OC)c3)CC2)c1 the results were RAM network inh 0, Yeast growth inh -23, Yeast lifespan up 41*, TNAP act hi DEA 1, TNAP inh noacc -12 and TNAP inh hi DEA -4.

High-throughput results (PubChem BioAssay)
